Nine compounds from ChEMBL document CHEMBL4265871, “Novel alkylated azoles as potent antifungals” (Eur J Med Chem, 2017) can be followed below.

The structures appear in SMILES notation. In brackets after ≈: the same amount, converted by molar mass.

Data set [1] can be described thus: Selectivity index, ratio of EC50 for toxicity in human BEAS2B cells to MIC50 for antifungal activity against Candida krusei ATCC 6258. Particulars: BEAS-2B cells.
A short description of data set [2]: Selectivity index, ratio of EC50 for toxicity in human A549 cells to MIC50 for antifungal activity against ITC and FLC-susceptible Candida albicans ATCC MYA-2310. In kind it is cell-based. The settings on record: read-out: Selectivity Index. The gist of the method: (§1)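 Selectivity index is the EC50 against the mammalian line (A549 or BEAS-2B) divided by the MIC against the given fungal strain.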

Data set [3] is described as follows: Selectivity index, ratio of EC50 for toxicity in human BEAS2B cells to MIC50 for antifungal activity against ITC and FLC-resistant Candida albicans ATCC 1237. In kind it is cell-based. The settings on record: BEAS-2B cells, read-out: Selectivity Index. The gist of the method:
as §1

A short description of data set [4]: Selectivity index, ratio of EC50 for toxicity in human A549 cells to MIC50 for antifungal activity against ITC and FLC-resistant Candida albicans ATCC MYA-1003. Particulars: read-out: Selectivity Index. The format is cell-based. Put shortly:
as §1

The nature of data set [5]: Selectivity index, ratio of EC50 for toxicity in human A549 cells to MIC50 for antifungal activity against ITC and FLC-susceptible Candida albicans ATCC MYA-2876. The settings on record: read-out: Selectivity Index. The format is cell-based. Put shortly:
as §1

For data set [6], the system named is Candida albicans. The data set is described as follows: Antifungal activity against Candida albicans ATCC 64124 incubated for 48 hrs by modified CLSI M27-A3 protocol based method. The format is functional. Particulars: ATCC 64124, 48 h.
The nature of data set [7]: Selectivity index, ratio of […] for toxicity in human BEAS2B cells to MIC50 for antifungal activity against Aspergillus terreus ATCC MYA-3633. Particulars: BEAS-2B cells, read-out: Selectivity Index. In kind it is cell-based.
Data set [8] has as its system Candida albicans. The data set is described as follows: Antifungal activity against ITC and FLC-resistant Candida albicans ATCC MYA-1003 incubated for 48 hrs by modified CLSI M27-A3 protocol based method. In kind it is functional. Particulars: ATCC MYA-1003, 48 h. Put shortly: (§2)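 Because these Candida strains show trailing growth, MIC-2 was read, meaning 50% growth inhibition. Caspofungin and voriconazole were tested here; other controls came from earlier work.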

The nature of data set [9]: Selectivity index, ratio of EC50 for toxicity in human BEAS2B cells to MIC50 for antifungal activity against ITC and FLC-resistant Candida albicans ATCC MYA-90819. The format is cell-based. The settings on record: BEAS-2B cells, read-out: Selectivity Index. Put shortly:
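Ratio of the compound's EC50 against BEAS-2B cells to its MIC against the named C. albicans strain. […] For C. albicans strains other than ATCC 10231, trailing growth meant MIC-2 was taken, meaning 50% growth inhibition.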

The nature of data set [10]: Selectivity index, ratio of […] for toxicity in human BEAS2B cells to MIC50 for antifungal activity against Aspergillus flavus ATCC MYA-3631. In kind it is cell-based. The settings on record: BEAS-2B cells, read-out: Selectivity Index.
Data set [11] is described as follows: Selectivity index, ratio of EC50 for toxicity in human BEAS2B cells to MIC50 for antifungal activity against ITC and FLC-resistant Candida albicans ATCC MYA-1003. In kind it is cell-based. The settings on record: BEAS-2B cells, read-out: Selectivity Index. The gist of the method: as §1
Data set [12] relates to Candida albicans. Nature of the data set: Antifungal activity against ITC and FLC-susceptible Candida albicans ATCC MYA-2876 incubated for 48 hrs by modified CLSI M27-A3 protocol based method. In kind it is functional. Particulars: ATCC MYA-2876, 48 h. Put shortly:
as §2

A short description of data set [13]: Selectivity index, ratio of EC50 for toxicity in human A549 cells to MIC50 for antifungal activity against Candida glabrata ATCC 2001. In kind it is cell-based. Particulars: read-out: Selectivity Index. Put shortly:
as §1

The nature of data set [14]: Toxicity in human A549 cells assessed as reduction in cell viability incubated for 24 hrs by resazurin dye based assay. The gist of the method:
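Toxicity tested in the nucleated lines A549 and BEAS-2B to give EC50 values. Selectivity index is EC50 against the mammalian line divided by the MIC against a given fungal strain.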
(Resazurin is reduced to fluorescent resorufin, in cell work by metabolically active cells.)

Data set [15] can be described thus: in vitro. Particulars: mouse, mouse erythrocytes.
The nature of data set [16]: Hemolytic activity in mouse erythrocytes assessed as hemolysis level at 15.6 ug/ml incubated for 1 hr at 37 degC. In kind it is ADME, cell-based, Erythrocyte. Particulars: read-out: Activity. The gist of the method:
(§3)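 Mouse erythrocytes incubated 1 h at 37 °C with test agents over 1.95 to 125 µg/mL. Percent lysis is read for each concentration.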

The nature of data set [17]: Hemolytic activity in mouse erythrocytes assessed as hemolysis level at 125 ug/ml incubated for 1 hr at 37 degC. The format is ADME, cell-based, Erythrocyte. Particulars: read-out: Activity. The gist of the method: as §3

What is called MIC50 is the lowest concentration that inhibits either 50% of growth or 50% of the strains tested, depending on the study. Higher therefore signals weaker potency. As usually defined, the EC50 is the concentration that produces a half-maximal response. For the compound `CCCCCC(O)(Cn1cncn1)c1ccc(F)cc1` (configuration not stated), the selectivity ratio worked out at 34 in [1]; 8 in data set [2]; 17 in data set [3]; 1 in data set [4]; 4 in data set [5]; 1 in data set [7]. The selectivity ratio stood at 34 in [9], 1 in [10], 1 in [11] and 4 in [13]. In addition, the MIC50 in data set [6] was over 113 µM; in data set [8] it was over 113 µM; in [12] it was 28.1 µM (≈ 7.79 µg/mL). Moreover, in [14], the EC50 at 24 h is over 31.3 µg/mL.
As for `CCCCCC(O)(Cn1cncn1)c1ccc(Cl)cc1` (configuration not stated), the selectivity ratio was found to be 261 in data set [1]; 2 in [2]; 8 in [3]; 16 in data set [4]; 2 in [5]; 1 in [7]. Moreover, the selectivity ratio in [9] was determined as 16; in data set [10] it was 1; in data set [11] it was 16; in data set [13] it was 8. Besides, the MIC50 in data set [6] was determined as 26.5 µM (≈ 7.79 µg/mL); in [8], 6.6 µM (≈ 1.94 µg/mL); in data set [12], 53.1 µM (≈ 15.6 µg/mL). The half-maximal effective concentration (EC50) at 24 h in data set [14] was over 31.3 µg/mL.
`CCCCCC(O)(Cn1cncn1)c1ccccc1F` (configuration not stated) returned a hemolysis at 1 h, 62.5 ug/ml in data set [15] of 0%. Further, the selectivity ratio is 522 in data set [1]; 38 in data set [2]; 32 in data set [3]; 9 in data set [4]; 38 in data set [5]; 8 in [7]. For the same compound, the selectivity ratio worked out at 65 in data set [9], 4 in data set [10], 8 in data set [11] and 38 in data set [13]. Further, in [16], the hemolysis at 1 h, 15.6 ug/ml stood at 0%. For the same compound, the MIC50 in [6] is over 113 µM; in [8], 14.1 µM (≈ 3.91 µg/mL); in [12], 3.5 µM (≈ 0.971 µg/mL). Besides, in [17], the hemolysis at 1 h, 125 ug/ml stood at 20.7%. In addition, the concentration giving a half-maximal response (EC50) at 24 h in data set [14] came to 37 µg/mL (≈ 133 µM).
In [15], `CCCCCCC(O)(Cn1cncn1)c1ccccc1F` (configuration not stated) gave a hemolysis at 1 h, 62.5 ug/ml of 28.8%. Further, the selectivity ratio in data set [1] stood at 522; in [2], 32; in [3], 32; in data set [4], 8; in data set [5], 32; in data set [7] it was 8. Besides, the selectivity ratio was 130 in data set [9], 1 to 2 in data set [10], 8 in [11] and 32 in data set [13]. The hemolysis at 1 h, 15.6 ug/ml in [16] was determined as 0%. Besides, the values for the MIC50 in [6], in data set [8] and in data set [12] were over 107 µM, 13.4 µM (≈ 3.9 µg/mL) and 3.3 µM (≈ 0.962 µg/mL), respectively. Moreover, the hemolysis at 1 h, 125 ug/ml in [17] is 85.6%. Moreover, the EC50 at 24 h in data set [14] was over 31.3 µg/mL.
In the case of `CCCCC(O)(Cn1cncn1)c1ccc(F)cc1F` (configuration not stated), in data set [15], the hemolysis at 1 h, 62.5 ug/ml stood at 0%. Besides, the selectivity ratio in data set [1] was 600; in [2], 1; in data set [3], 2; in [4], 8; in data set [5] it was 4; in data set [7], 2. The selectivity ratio in data set [9] is 2; in [10], 2; in data set [11], 9; in data set [13] it was 1. For the same compound, the hemolysis at 1 h, 15.6 ug/ml in [16] amounted to 0%. The values for the MIC50 in data set [6], in [8] and in [12] were 55.5 µM (≈ 15.6 µg/mL), 13.9 µM (≈ 3.91 µg/mL) and 27.7 µM (≈ 7.79 µg/mL), respectively. In addition, the hemolysis at 1 h, 125 ug/ml in data set [17] amounted to 0%. For the same compound, in data set [14], the EC50 at 24 h was over 31.3 µg/mL.
As to `CCCCCCC(O)(Cn1cncn1)c1ccccc1Cl` (configuration not stated), the hemolysis at 1 h, 62.5 ug/ml in [15] was determined as 81.7%. In addition, the selectivity ratio in data set [1] is 261; in data set [2], 16; in data set [3], 32; in [4], 4; in [5] it was 32; in data set [7], 65. For the same compound, the selectivity ratio in [9] is 16; in data set [10] it was 8 to 16; in data set [11], 4; in [13], 32. Besides, the hemolysis at 1 h, 15.6 ug/ml in [16] was 0%. The MIC50 in [6] is over 102 µM; in [8] it was 25.3 µM (≈ 7.79 µg/mL); in [12] it was 3.2 µM (≈ 0.985 µg/mL). For the same compound, the hemolysis at 1 h, 125 ug/ml in [17] worked out at 92%. Moreover, the EC50 at 24 h in [14] is over 31.3 µg/mL.
As to `CCCCCC(O)(Cn1cncn1)c1ccccc1Cl` (configuration not stated), the hemolysis at 1 h, 62.5 ug/ml in data set [15] came out at 0%. Besides, the selectivity ratio is 32 in data set [1]; 32 in [2]; 32 in [3]; 4 in [4]; 32 in data set [5]; 2 in data set [7]. In addition, the selectivity ratio in [9] was 65; in [10], 1; in [11], 4; in data set [13], 32. Moreover, the hemolysis at 1 h, 15.6 ug/ml in data set [16] was found to be 0%. Further, the values for the MIC50 in data set [6], in data set [8] and in [12] were over 106 µM, 26.5 µM (≈ 7.79 µg/mL) and 3.3 µM (≈ 0.97 µg/mL), respectively. For the same compound, the hemolysis at 1 h, 125 ug/ml in [17] was 81%. In addition, in [14], the EC50 at 24 h is over 31.3 µg/mL.
For the compound `CCCCCCC(O)(Cn1cncn1)c1ccc(Cl)cc1` (configuration not stated), in data set [15], the hemolysis at 1 h, 62.5 ug/ml was 83.9%. Besides, the selectivity ratio came out at 16 in [1]; 1 in [2]; 8 in data set [3]; 19 in data set [4]; 5 in data set [5]; 2 in data set [7]. In addition, the selectivity ratio came out at 8 in data set [9], 1 in [10], 16 in data set [11] and 1 in data set [13]. The hemolysis at 1 h, 15.6 ug/ml in data set [16] came to 0%. The MIC50 in data set [6] stood at 102 µM (≈ 31.3 µg/mL); in data set [8], 6.3 µM (≈ 1.94 µg/mL); in [12], 25.3 µM (≈ 7.79 µg/mL). Moreover, the hemolysis at 1 h, 125 ug/ml in data set [17] came out at 102%. Further, in data set [14], the EC50 at 24 h was 38 µg/mL (≈ 123 µM).
On to `CCCCCCC(O)(Cn1cncn1)c1ccc(F)cc1` (configuration not stated), for which the hemolysis at 1 h, 62.5 ug/ml in data set [15] turned out to be 7%. Also, the selectivity ratio in data set [1] is 32; in [2] it was 4; in data set [3], 1; in data set [4], 4; in [5], 4; in data set [7], 2. For the same compound, the selectivity ratio in [9] was found to be 32; in data set [10], 1; in [11], 4; in [13], 4. For the same compound, the hemolysis at 1 h, 15.6 ug/ml in [16] amounted to 0%. Besides, the MIC50 in data set [6] was over 107 µM; in data set [8], 26.8 µM (≈ 7.81 µg/mL); in data set [12], 26.8 µM (≈ 7.81 µg/mL). Also, the hemolysis at 1 h, 125 ug/ml in [17] turned out to be 24.1%. The EC50 at 24 h in data set [14] is over 31.3 µg/mL.
